Bioassay records: PubChem, several laboratories
The list is not random: actives were taken first. Their share in the collection is about 4.8%.
UPR XBP1 act = adaptive UPR (XBP1) activation; AID 463104; 330,000 tested, 0.33% active; activation, % at 20 µM; CHO-XBP1 luciferase reporter, IRE1-XBP1 UPR activation, luminescence; percent of tunicamycin response, DMSO as zero;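 active means versus positive control, 20 µM dose yields 30% or more activation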
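assay system = CHO-XBP1 luciferase reporter cells | amount = 1000 cells/well | buffer or medium = F12 plus 10% FBS | compound dosing = single point, 20 µM final compound, 1% DMSO | incubation = 16-18 h cell attachment at 37 °C, then 6 h compound exposure | detection = Steady-Glo luminescence read | controls = tunicamycin 10 µg/mL and vehicle-only wells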
CSC inhib = cancer stem cell inhibition. cancer stem cell-like cells viability, luminescence. inhibition, % at 7.5 µM. 300,000 tested, 1.1% active; in the data active means inhibition above about 75%; tested in HMLE shEcad cells
Beta cell apopt = blocks beta cell apoptosis; AID 435005; 300,000 tested, 0.8% active; protection from apoptosis, % (concentration not given with the values); INS-1E cytokine-induced death, ATP luminescence, 48 h; percent of positive-control rescue, neutral wells zero;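 active means Every replicate reaches about 75%, or at least half do and their mean reaches it too, limit read from the data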;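 further: higher means more ATP so stronger rescue from cytokine killing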
UPR CHOP act = activators of apoptotic arm of unfolded protein response (CHOP). CHO-CHOP luciferase reporter, UPR activation, luminescence; percent of tunicamycin response over DMSO baseline. activation, % at 10 µM. 330,000 tested, 0.34% active;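 active means at 10 µM dose, activation of 40% or more, normalized to positive control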
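Material: CHO-CHOP cells, stable luciferase reporter of PERK-eIF2a-CHOP signalling; quantity: 500 reporter cells seeded per well; buffer or medium: F12 medium containing 10% fetal bovine serum; compound: one dose, 10 µM in 0.5% DMSO; incubation: 6 h compound treatment, 37 °C; measured by: Steady-Glo luciferase luminescence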
Mdm2-MdmX inh = human Mdm2/MdmX binding inhibition; O15151+Q00987; SaOS-2 split-luciferase Mdm2/MdmX complementation, luminescence; inhibition, % at 8 µM; 330,000 tested, 3% active;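 active means inhibition of at least 50% at 8 µM in the primary screen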
SKKanGAS inh = blocks kanamycin growth of S. pyogenes SKKanGAS strain. BacTiter-Glo, 6 h. inhibition, % at 7.5 µM. 300,000 tested, 1.3% active;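 active means mean replicate score, as percent of positive control median, at least 50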;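 further: strain carries kanamycin resistance gene driven by streptokinase promoter and grows in 40 µg/ml kanamycin; loss of luminescence reflects streptokinase promoter inhibition or plain growth inhibition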
Mdm2 MdmX conf = human Mdm2/MdmX binding inhibition, confirmed | shares compounds with Mdm2-MdmX inh | luminescent assay | inhibition, % at 8 µM | 10,000 tested, 55% active | AID 489028; in the data active means inhibition above about 40%
Full FLuc ctr = inhibits full-length luciferase, flagging false Mdm2/MdmX hits; shares compounds with Mdm2-MdmX inh; SaOS-2 full-length luciferase counterscreen, luminescence; inhibition, % at 8 µM; 6,200 tested, 77% active; AID 504607;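 active means mean inhibition at 8 µM reaching about 37%, which flags the compound as non-specific, limit read from the data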;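 further: p53-null SaOS-2 cells with luciferase driven by a doxycycline-inducible promoter; compound on cells about two nights before reading with doxycycline added after day one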
A number is an active result; 0 = inactive; ? = inconclusive; - = no result given.

SMILES	UPR XBP1 act	CSC inhib	Beta cell apopt	UPR CHOP act	Mdm2-MdmX inh	SKKanGAS inh	Mdm2 MdmX conf	Full FLuc ctr
COc1ccc(CN2C(=O)Cc3c2nc(N)c2c(N)nc(N4CCCCC4)c(C#N)c32)cc1	0	-	0	0	0	0	-	-
O=C1c2cccc3cccc(c23)C(=O)N1c1nccs1	0	-	0	0	0	0	-	-
CC(NC(=O)c1ccc(S(=O)(=O)N(C)C)cc1)c1ccc(-n2ccnc2)cc1 (stereo unspecified)	0	0	0	0	0	0	-	-
C=CCN(c1ccccc1)S(=O)(=O)c1cccc(C(=O)NC2CCN(Cc3ccccc3)CC2)c1	0	0	0	0	60	0	0	-
CCc1ccc(C(c2ccc(CC)cc2)C(Cl)Cl)cc1	0	0	0	0	0	-	-	-
Cc1ccc2oc(=O)c3cc(C(=O)NCCCN4CCN(C)CC4)sc3c2c1	0	0	0	0	0	0	-	-
COc1ccc(C2C(O)C(c3c[nH]c4ccccc34)=NN2C(=O)CCl)cc1 (stereo unspecified)	0	109.1	128.8	0	98.2	0	97.1	0
Cc1ccc(S(=O)(=O)N/N=C\c2cn(CC(N)=O)c3ccccc23)cc1C	0	0	0	0	52	0	0	-
O=C(Nc1cc([N+](=O)[O-])ccc1F)c1ccc2ccccc2c1	0	0	0	0	0	0	-	-
CCc1nc(SCC(=O)Nc2ccc3c(c2)OCCO3)c2oc3ccccc3c2n1	0	0	0	0	86	0	0	-
O=S(=O)(/N=C(/c1ccccc1)N1CCOCC1)c1ccc(F)cc1F	0	0	0	0	0	-	-	-
CC1Cc2ccccc2N1C(=O)CSc1nc2c(c(=O)n(C)c(=O)n2C)n1Cc1ccc(F)cc1 (stereo unspecified)	0	0	0	0	71.7	0	47.1	71.5
O=C(/C(N=Nc1cccc([N+](=O)[O-])c1)=C(/O)c1ccc(Br)cc1)C(F)(F)F	0	99	105	0	96	84	88	0
Clc1ccc(-c2nnnn2-c2ccc(Cl)cc2)cc1	0	0	0	0	0	0	-	-
Cc1ccc(N2C(=O)C(Cl)=C(N3CCOCC3)C2=O)c(C)c1	0	0	0	0	0	0	-	-
S=C(NCc1ccccc1)Nc1ccncc1	0	0	0	0	0	0	-	-
COCCn1c(C)cc(C(=O)COC(=O)c2ccccc2Br)c1C	0	0	0	0	80	0	93	74
COc1ccc(O)c(/C=N/NC(=O)c2ccc(CSc3nc(C)cc(C)n3)cc2)c1	0	110	?	0	77	0	74	0
CN1CCN(CCCOc2ccc(-c3ccccc3)cc2)CC1	0	0	0	0	0	0	-	-
COc1cc2c(cc1NC(=O)CSc1ccc(C)cc1)oc1ccccc12	0	0	0	0	0	0	-	-
O=C1c2ccccc2C(=O)C2OC12 (stereo unspecified)	0	0	0	66.4	72.1	0	0	43.7
CCN(Cc1ccc2c(c1)OCCO2)C(=O)CN1C(=O)NC2(CCc3ccccc32)C1=O (stereo unspecified)	0	0	0	0	0	-	-	-
Cc1ccnc2c1ccc1cccnc12	0	-	-	0	84	-	86	0
COc1ccc(/C=N/NC(=O)c2nc(-c3ccccc3)n(-c3ccccc3)n2)c(O)c1	0	-	103	0	63	0	66	41
Fc1cccc2sc(Nc3nc4cc5c(cc4s3)OCCO5)nc12	0	0	0	0	0	0	-	-
O=Cc1cccc2ccc3cccc(C(=O)O)c3c12	0	0	0	0	0	0	-	-
Cc1ccc(Nc2nnc(SCC(=O)Nc3ncc(S(=O)(=O)c4ccc([N+](=O)[O-])cc4)s3)s2)cc1	0	-	0	0	62	0	0	-
O=C(N/N=C/c1cccc(O)c1)c1ccc(COc2cccc3cccnc23)cc1	0	0	0	0	54	0	0	-
